Columns and labels:
[1] = Cytotoxicity against human HaCaT cells incubated for 72 hrs by MTT assay; type: toxicity, cell-based
How it was run: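 Cells seeded at 4000/well, incubated overnight, then exposed to a range of concentrations, or DMSO vehicle, for 72 h. MTT (5 mg/mL solution) added for 4 h and formazan dissolved in DMSO. Absorbance read at 570 nm, and IC50 derived from the curves. Tumor lines were grown in RPMI 1640; HUVEC, HaCaT and LO2 were grown in DMEM, each with 10% FBS at 37 °C and 5% CO2.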

[2] = system: NCI-H460; assay: Induction of apoptosis in human NCI-H460 cells assessed as early apoptotic cells at 1 uM measured after 48 hrs by Annexin V-FITC/PI staining method (reference value: 3.26%); type: functional
[3] = system: NCI-H460; assay: Induction of apoptosis in human NCI-H460 cells assessed as necrotic cells at 1 uM measured after 48 hrs by Annexin V-FITC/PI staining method (reference value: 1.62%); type: functional
[4] = Stability in human serum measured upto 72 hrs by HPLC analysis; type: ADME, cell-free
How it was run: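 15 µM test agent incubated with human or mouse serum at 37 °C for 0, 0.5, 1, 8, 12, 18, 60 and 72 h. Samples stored at −80 °C, protein precipitated with 200 µL methanol, vortexed and sonicated 5 min. Intact agent and released triptolide measured by HPLC at 220 nm, in duplicate.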

[5] = Half life in NCI-H1975 tumor bearing nude mouse model serum at 1 mg/kg, iv; type: ADME, organism-based
[6] = Toxicity in BALB/c nude mouse xenografted with human NCI-H1975 cells assessed as morphological change in heart at 1 to 2 mg/kg administered ip, qd for 2 weeks; conditions: in vivo, 336 h
[7] = Toxicity in BALB/c nude mouse xenografted with human NCI-H1975 cells assessed as morphological change in liver at 1 to 2 mg/kg administered ip, qd for 2 weeks; conditions: in vivo, 336 h
[8] = Toxicity in BALB/c nude mouse xenografted with human NCI-H1975 cells assessed as degeneration of inter tube connective tissue at 2 mg/kg administered ip, qd for 2 weeks; conditions: in vivo, 336 h

CC(C)[C@]12O[C@H]1[C@@H]1O[C@]13[C@]1(O[C@H]1C[C@H]1C4=C(CC[C@@]13C)C(=O)OC4)[C@@H]2OC(=O)CCC(=O)O[C@H]1C(O)O[C@H](CO)[C@@H](O)[C@@H]1O (stereo partly drawn)
IC50 at 72 h [1]: 6.54 µM | Activity [2]: 7.09% | Activity [3]: 0.85% | Stability [4]: Stable | half-life [5]: 19.2 min | Activity [6]: Non-Toxic | Activity [7]: Non-Toxic | Activity [8]: Toxic
